Published values collected from several papers.
Protocols differ between the studies behind these lines.
CDK2: Cyclin-dependent kinase 2 (CDK2, Homo sapiens, UniProt P24941)

| SMILES | target | test | system | conditions | quantity | result |
| --- | --- | --- | --- | --- | --- | --- |
| C#Cc1cc(-c2cc(Nc3nc(N[C@@H](C)c4ccc(F)cn4)ncc3Cl)n[nH]2)ccc1C=O | Tyrosine-protein kinase Fyn (FYN, Homo sapiens, UniProt P06241) | enzyme activity, inhibitor | – | 0.2 µM | inhibition | 66.5% |
| Cc1cc(O)c(-c2ccc([C@@H](C)CN(C)C)cc2)c2c1[nH]c(=O)c1sccc12 | MAP kinase-activated protein kinase 3 (MAPKAPK3, Homo sapiens, UniProt Q16644) | enzyme activity, inhibitor | – | 0.1 µM | inhibition | -21.1% |
| NC/C(=C\F)COc1cccc(Cn2c(=S)[nH]c(=O)c3[nH]cnc32)c1 | Voltage-dependent N-type calcium channel subunit alpha-1B (Cacna1b, Rattus norvegicus, UniProt Q02294) | ligand displacement, radioligand | – | 10 µM | inhibition | < 50% |
| Cc1cc(S(=O)(=O)NCCO[C@H]2CC[C@H](CN3CCC(c4ccc5c(c4)n(C)c(=O)n5C4CCC(=O)NC4=O)CC3)CC2)ccc1Nc1ncc(C(F)(F)F)c([C@H]2CC[C@@](C)(O)CC2)n1 (stereo partly drawn) | CDK2 | protein level, degrader, western blot | MKN-1 | – | Dmax | 90% |
| CCCCC(=O)Nc1ccc(-c2ccc3ncn(CCC)c(=O)c3c2)cn1 | Serine/threonine-protein kinase D3 (PRKD3, Homo sapiens, UniProt O94806) | binding, competition with immobilised ligand | – | 0.5 µM | remaining binding | 92% |
| COc1cc(Br)cc(C2NC(=O)NC(C)=C2C(=O)OCc2ccccc2)c1O (stereo not drawn) | Voltage-dependent L-type calcium channel subunit alpha-1C (Cacna1c, Rattus norvegicus, UniProt P22002) | ion current, inhibitor, patch clamp | HEK293 | 10 µM | inhibition | > 60% |
| Cc1cc(S(=O)(=O)NC2CCC(CC3CCN(c4ccc(C5CCC(=O)NC5=O)cc4)CC3)CC2)ccc1Nc1ncc(C(F)(F)F)c(N2CCC[C@](C)(O)C2)n1 (stereo partly drawn) | CDK2 | protein level, degrader, western blot | MKN-1 | – | Dmax | 80% |
| Cc1cc(=O)oc2cc(NC(=O)[C@H](CCCN=C(N)N)NC(=O)[C@H](CCCN=C(N)N)NC(=O)OCc3ccccc3)ccc12 | Cathepsin B (CTSB, Homo sapiens, UniProt P07858) | enzyme activity, substrate, fluorescence | – | pH 5 | Km | 858 µM |
| Cc1cc(S(=O)(=O)NC2CC(N3CCN(CC4CCN(c5cccc6c5n(C)c(=O)n6C5CCC(=O)NC5=O)CC4)C4(CC4)C3)C2)ccc1Nc1ncc(C(F)(F)F)c(N2CCC[C@](C)(O)C2)n1 (stereo partly drawn) | CDK2 | protein level, degrader, western blot | MKN-1 | – | Dmax | 92% |
| CCN1/C(=C/C(C)=O)Sc2ccc(F)cc21 | Alpha-1A adrenergic receptor (Adra1a, Rattus norvegicus, UniProt P43140) | ligand displacement, radioligand | – | 10 µM | inhibition | 1.54% |
| C[C@]1(O)CCCN(c2nc(Nc3ccc(S(=O)(=O)N[C@H]4CC[C@H](CN5CCN(c6ccc(C7CCC(=O)NC7=O)cc6F)CC5)CC4)cc3F)ncc2C(F)(F)F)C1 (stereo partly drawn) | CDK2 | protein level, degrader, western blot | TOV21G | – | Dmax | 95% |
| C1=C/COCc2cc(ccc2OCCN2CCCC2)Nc2nccc(n2)-c2cccc(c2)COC/1 | Cyclin-dependent kinase 2 homolog (CRK2, Plasmodium falciparum, UniProt P61075) | cell-free assay | – | 0.1 µM | remaining signal | 85% |
